The record followed here is ChEMBL document CHEMBL1157555, “Synthesis and pharmacological evaluation of novel 1,3,8- and 1,3,7,8-substituted xanthines as adenosine receptor antagonists” (Bioorg Med Chem, 2010).

The structures appear in SMILES notation.

What all share (format): cell-based
The target in assay [1] is T1, Adenosine receptor A1 (Homo sapiens) (UniProt P30542).
T1 sequence (whole entry): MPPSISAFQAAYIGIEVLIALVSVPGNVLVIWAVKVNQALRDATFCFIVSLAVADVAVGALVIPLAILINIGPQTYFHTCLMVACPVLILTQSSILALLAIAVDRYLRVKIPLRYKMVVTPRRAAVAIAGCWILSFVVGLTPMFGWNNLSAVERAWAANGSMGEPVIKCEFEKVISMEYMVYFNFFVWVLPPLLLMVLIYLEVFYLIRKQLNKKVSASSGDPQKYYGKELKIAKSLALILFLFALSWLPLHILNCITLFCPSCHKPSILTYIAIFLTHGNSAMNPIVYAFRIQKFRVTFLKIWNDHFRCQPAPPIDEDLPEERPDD
The assay is described as follows: Displacement of [3H]DPCPX from human recombinant adenosine A1 receptor expressed in CHO cells at 1 uM by microplate beta scintillation counter. In outline: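 Membranes from CHO cells expressing human A1 were labelled with 2 nM [3H]DPCPX. Non-specific binding was defined with (R)-PIA. Incubation ran 60 min at 25 °C, then samples were filtered and counted by beta scintillation. IC50 came from non-linear regression, and Ki from Cheng–Prusoff. Weak or poorly soluble compounds were reported as % inhibition of specific binding at a single concentration. Mean of 3 experiments, each in duplicate.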

In the next assay the target is Adenosine receptor A2a (Homo sapiens, UniProt P29274). The experiment in a line: Displacement of [3H]ZM241385 from human recombinant adenosine A2A receptor expressed in human HeLa cells at 1 uM by microplate beta scintillation counter. In outline: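 Competition used HeLa cell membranes expressing human A2A with [3H]ZM241385. Non-specific binding was set with NECA. Incubation was 30 min at 25 °C, then filtration and beta scintillation counting. IC50 from non-linear regression was converted to Ki (Cheng–Prusoff). Weak or poorly soluble compounds were reported as % inhibition of specific binding at a single concentration. Three experiments, each in duplicate.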
A general note: Displacement assays read how much labelled ligand stays bound in the presence of the test substance.

Assay [2] has as its target T2, Adenosine receptor A2b (Homo sapiens) (UniProt P29275).
T2 sequence (whole entry): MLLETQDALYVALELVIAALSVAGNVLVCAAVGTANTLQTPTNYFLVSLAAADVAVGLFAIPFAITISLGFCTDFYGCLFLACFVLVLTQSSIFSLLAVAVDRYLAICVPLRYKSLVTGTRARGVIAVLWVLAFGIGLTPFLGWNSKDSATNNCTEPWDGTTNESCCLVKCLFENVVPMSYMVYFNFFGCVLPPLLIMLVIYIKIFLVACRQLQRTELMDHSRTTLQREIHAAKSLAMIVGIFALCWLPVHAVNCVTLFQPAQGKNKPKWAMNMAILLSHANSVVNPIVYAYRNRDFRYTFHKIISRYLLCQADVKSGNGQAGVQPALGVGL
The experiment in a line: Displacement of [3H]DPCPX from human recombinant adenosine A2B receptor expressed in HEK293 cells at 1 uM by microplate beta scintillation counter. In outline: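 Membranes from HEK-293 cells expressing human A2B were labelled with 35 nM [3H]DPCPX. Incubation ran 30 min at 25 °C, followed by filtration and beta scintillation counting. IC50 was fitted by non-linear regression and converted to Ki by Cheng–Prusoff. Weak or poorly soluble compounds were given as % inhibition of specific binding at a single concentration. n = 3, each in duplicate.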

Assay [3] deals with T3, Adenosine receptor A3 (Homo sapiens) (UniProt P0DMS8).
T3 sequence (whole entry): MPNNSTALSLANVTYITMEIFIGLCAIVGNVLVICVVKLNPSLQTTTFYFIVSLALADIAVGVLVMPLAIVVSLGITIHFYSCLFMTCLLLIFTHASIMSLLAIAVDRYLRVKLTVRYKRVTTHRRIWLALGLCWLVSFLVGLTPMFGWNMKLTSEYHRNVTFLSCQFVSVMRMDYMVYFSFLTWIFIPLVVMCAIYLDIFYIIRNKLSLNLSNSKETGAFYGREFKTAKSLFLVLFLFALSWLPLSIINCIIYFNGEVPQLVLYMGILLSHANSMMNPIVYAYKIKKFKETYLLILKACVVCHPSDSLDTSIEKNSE
The experiment in a line: Displacement of [3H]NECA from human recombinant adenosine A3 receptor expressed in human HeLa cells at 1 uM by microplate beta scintillation counter. An outline of the steps:
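HeLa-A3 cell membranes were labelled with 30 nM [3H]NECA. Non-specific binding was defined with (R)-PIA. After 180 min at 25 °C, samples were filtered and counted by beta scintillation. Ki was calculated by Cheng–Prusoff from IC50 obtained by non-linear regression. Weak or poorly soluble compounds were reported as % inhibition of specific binding at a single concentration. Mean of 3 experiments in duplicate.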

Chain of Adenosine receptor A2a (P29274 whole entry): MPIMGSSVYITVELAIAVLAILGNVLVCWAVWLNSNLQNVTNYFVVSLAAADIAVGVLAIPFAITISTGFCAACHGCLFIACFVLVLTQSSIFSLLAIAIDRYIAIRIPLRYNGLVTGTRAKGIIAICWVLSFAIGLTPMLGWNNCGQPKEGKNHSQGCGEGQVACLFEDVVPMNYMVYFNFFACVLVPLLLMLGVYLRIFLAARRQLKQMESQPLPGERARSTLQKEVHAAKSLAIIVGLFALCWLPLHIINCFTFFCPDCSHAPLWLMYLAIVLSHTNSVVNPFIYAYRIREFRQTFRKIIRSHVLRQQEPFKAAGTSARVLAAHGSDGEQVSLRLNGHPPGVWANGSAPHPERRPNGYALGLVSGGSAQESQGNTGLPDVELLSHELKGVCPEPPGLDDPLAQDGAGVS

With `CCSCCn1c(=O)n(CC)c(=O)c2[nH]c(-c3ccc(-c4ccccc4)cc3)nc21`, the Activity in assay [1] came to 7%; on Adenosine receptor A2a it was 4%; in assay [2], 22%; in assay [3] it was 17%.

For the molecule `CCn1c(=O)c2[nH]c(-c3ccccc3)nc2n(CCS(=O)(=O)CC)c1=O`, the Activity in assay [1] amounted to 35%; on Adenosine receptor A2a it was 0%; in assay [2] it was 18%; in assay [3], 35%.

Take `O=c1c2[nH]c(-c3cccs3)nc2n(CC2CCCCC2)c(=O)n1CC1CCCCC1`: the Activity turned out to be 2% in assay [1], 14% on Adenosine receptor A2a, 10% in assay [2] and 2% in assay [3].

On to `CCn1c(=O)c2[nH]c(Cc3ccco3)nc2n(Cc2ccccc2)c1=O`, for which the Activity was found to be 23% in assay [1], 9% on Adenosine receptor A2a, 34% in assay [2] and 30% in assay [3].

`O=c1c2[nH]c(Cc3cccs3)nc2n(CC2CCCCC2)c(=O)n1CC1CCCCC1`: the Activity in assay [1] is 4%; at Adenosine receptor A2a, 50%; in assay [2] it was 1%; in assay [3], 16%.

With `Cn1c(=O)c2[nH]c(Cc3cccs3)nc2n(CC2CCCCC2)c1=O`, the Activity worked out at 42% in assay [1], 11% on Adenosine receptor A2a, 2% in assay [2] and 2% in assay [3].

Take `CCCn1c(=O)c2[nH]c(-c3ccccc3)nc2n(CCOCC)c1=O`: the Activity in assay [1] was 39%; on Adenosine receptor A2a, 6%; in assay [2], 24%; in assay [3], 47%.

Turning to `CCCn1c(=O)c2[nH]c(Cc3ccccc3)nc2n(CCS(=O)(=O)CC)c1=O`, the Activity is 15% in assay [1], 13% on Adenosine receptor A2a, 2% in assay [2] and 15% in assay [3].

As to `CCn1c(=O)c2[nH]c(Cc3c(F)cccc3F)nc2n(Cc2ccccc2)c1=O`, the Activity stood at 23% in assay [1], 1% at Adenosine receptor A2a, 8% in assay [2] and 1% in assay [3].

As to `CCSCCn1c(=O)n(CC)c(=O)c2[nH]c(Cc3ccccc3)nc21`, the Activity in assay [1] came to 34%; at Adenosine receptor A2a it was 0%; in assay [2], 5%; in assay [3], 10%.

For the molecule `CCOCCn1c(=O)n(CC)c(=O)c2[nH]c(-c3ccc(-c4ccccc4)cc3)nc21`, the Activity turned out to be 19% in assay [1], 28% on Adenosine receptor A2a, 46% in assay [2] and 17% in assay [3].

For `CCn1c(=O)c2[nH]c(Cc3c(F)cccc3F)nc2n(Cc2cccs2)c1=O`, the Activity in assay [1] came out at 28%; at Adenosine receptor A2a it was 21%; in assay [2], 52%; in assay [3], 38%.

As to `CCn1c(=O)c2[nH]c(-c3ccccc3)nc2n(CC[S+]([O-])CC)c1=O` (stereo not drawn), the Activity was determined as 29% in assay [1], 20% on Adenosine receptor A2a, 32% in assay [2] and 0% in assay [3].

Take `CCn1c(=O)c2c(nc(Cc3c(F)cccc3F)n2C)n(Cc2ccccc2)c1=O`: the Activity in assay [1] came out at 21%; at Adenosine receptor A2a, 28%; in assay [2], 48%; in assay [3], 4%.

Regarding `CCn1c(=O)c2[nH]c(Cc3ccccc3)nc2n(CCS(=O)(=O)CC)c1=O`, the Activity in assay [1] was determined as 6%; on Adenosine receptor A2a it was 1%; in assay [2], 55%; in assay [3], 6%.

For `CCCn1c(=O)c2[nH]c(Cc3ccccc3)nc2n(CC[S+]([O-])CC)c1=O` (stereo not drawn), the Activity is 10% in assay [1], 7% at Adenosine receptor A2a, 1% in assay [2] and 18% in assay [3].

On to `CCCn1c(=O)c2c(nc(-c3ccccc3)n2C)n(CCSCC)c1=O`, for which the Activity amounted to 17% in assay [1], 2% at Adenosine receptor A2a, 26% in assay [2] and 1% in assay [3].
